The record followed here is article PMC9071996 (RSC Advances, 2019).

Assay type in all cases: cell-based
One assay concerns GES-1 cells. Kind of assay: MTS cytotoxicity assay, normal GES-1 cells. Particulars: Homo sapiens, GES1, 72 h, read-out: IC50 (μM) GES-1.
Another assay deals with RPMI-8226 cells. Kind of assay: MTS cytotoxicity assay, RPMI-8226. As to conditions: Homo sapiens, RPMI-8226, 72 h, read-out: IC50 (μM) RPMI-8226. Summed up:
(§1)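 MTS viability assay in A549, MDA-MB-231 and RPMI-8226 human cancer cells. All compounds were first screened at 10 and 50 μM. Compounds that crossed a set viability threshold in this screen went on to IC50 determination.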
For orientation: Tetrazolium assays rely on reduction of a dye to a coloured formazan, in cell work by metabolically active cells.

In a further assay the test system is A549 cells. Kind of assay: MTS cytotoxicity assay, A549. Particulars: Homo sapiens, A549, 72 h, read-out: IC50 (μM) A549. The method, boiled down: as §1
A further assay deals with MDA-MB-231 cells. The assay can be described thus: MTS cytotoxicity assay, MDA-MB-231. As to conditions: Homo sapiens, MDA-MB-231, 72 h, read-out: IC50 (μM) MBA-MD-231. The method, boiled down:
as §1

A value given as a limit tells only on which side of the number the result lay.

As for `CC12CCC(c3c(-c4ccccc4F)nc(N)nc31)C2(C)C` (centres unmarked) [Compound 3a, 4-(2-Fluorophenyl)-8,9,9-trimethyl-5,6,7,8-tetrahydro-5,8-methanoquinazolin-2-amine], the IC50 was over 50 µM in the assay on GES-1 cells, over 50 µM with RPMI-8226 cells, over 50 µM with A549 cells and 32.85 ± 0.31 µM in the assay on MDA-MB-231 cells.

Consider `CC12CCC(c3c(-c4cccc(F)c4)nc(N)nc31)C2(C)C` (centres unmarked) [Compound 3b, 4-(3-Fluorophenyl)-8,9,9-trimethyl-5,6,7,8-tetrahydro-5,8-methanoquinazolin-2-amine], for which the 50% inhibitory concentration (IC50) was over 50 µM with GES-1 cells, over 50 µM in the assay with RPMI-8226 cells, 24.35 ± 0.01 µM in the assay with A549 cells and 28.56 ± 0.26 µM with MDA-MB-231 cells.

Regarding `CC12CCC(c3c(-c4ccc(F)cc4)nc(N)nc31)C2(C)C` (centres unmarked) [Compound 3c, 4-(4-Fluorophenyl)-8,9,9-trimethyl-5,6,7,8-tetrahydro-5,8-methanoquinazolin-2-amine], the half-inhibitory concentration (IC50) with GES-1 cells was over 50 µM; in the assay on RPMI-8226 cells, 9.3 ± 0.34 µM; with A549 cells it was 12.63 ± 0.02 µM; with MDA-MB-231 cells it was 12.59 ± 0.04 µM.

As for `CC12CCC(c3c(-c4ccccc4Cl)nc(N)nc31)C2(C)C` (centres unmarked) [Compound 3d, 4-(2-Chlorophenyl)-8,9,9-trimethyl-5,6,7,8-tetrahydro-5,8-methanoquinazolin-2-amine], the concentration for half-maximal inhibition (IC50) in the assay with GES-1 cells is over 50 µM; with RPMI-8226 cells, 11.4 ± 0.18 µM; in the assay on A549 cells, 16.9 ± 0.5 µM; with MDA-MB-231 cells, 25.5 ± 0.39 µM.

On to `CC12CCC(c3c(-c4cccc(Cl)c4)nc(N)nc31)C2(C)C` (centres unmarked) [Compound 3e, 4-(3-Chlorophenyl)-8,9,9-trimethyl-5,6,7,8-tetrahydro-5,8-methanoquinazolin-2-amine], for which the concentration for half-maximal inhibition (IC50) in the assay with GES-1 cells was over 50 µM; in the assay on RPMI-8226 cells, 10.4 ± 0.35 µM; with A549 cells it was 10.63 ± 0.09 µM; in the assay with MDA-MB-231 cells it was 23.3 ± 0.44 µM.

Turning to `CC12CCC(c3c(-c4ccccc4Br)nc(N)nc31)C2(C)C` (centres unmarked) [Compound 3g, 4-(2-Bromophenyl)-8,9,9-trimethyl-5,6,7,8-tetrahydro-5,8-methanoquinazolin-2-amine], the IC50 was over 50 µM with GES-1 cells, over 50 µM in the assay with RPMI-8226 cells, 23.32 ± 0.03 µM in the assay with A549 cells and 18.3 ± 0.26 µM in the assay with MDA-MB-231 cells.

On to `CC12CCC(c3c(-c4cccc(Br)c4)nc(N)nc31)C2(C)C` (centres unmarked) [Compound 3h, 4-(3-Bromophenyl)-8,9,9-trimethyl-5,6,7,8-tetrahydro-5,8-methanoquinazolin-2-amine], for which the concentration for half-maximal inhibition (IC50) in the assay with GES-1 cells, in the assay with RPMI-8226 cells, with A549 cells and in the assay with MDA-MB-231 cells was over 50 µM in each case.

As for `CC12CCC(c3c(-c4ccc(Br)cc4)nc(N)nc31)C2(C)C` (centres unmarked) [Compound 3i, 4-(4-Bromophenyl)-8,9,9-trimethyl-5,6,7,8-tetrahydro-5,8-methanoquinazolin-2-amine], the half-inhibitory concentration (IC50) with GES-1 cells is over 50 µM; in the assay on RPMI-8226 cells, 18.94 ± 0.08 µM; with A549 cells, 16.45 ± 0.04 µM; with MDA-MB-231 cells, 8.66 ± 0.17 µM.

Consider `Cc1ccccc1-c1nc(N)nc2c1C1CCC2(C)C1(C)C` (centres unmarked) [Compound 3j, 8,9,9-Trimethyl-4-(o-tolyl)-5,6,7,8-tetrahydro-5,8-methanoquinazolin-2-amine], for which the IC50 in the assay on GES-1 cells was over 50 µM; in the assay with RPMI-8226 cells, over 50 µM; in the assay with A549 cells, 22.54 ± 0.15 µM; in the assay on MDA-MB-231 cells, 26.2 ± 0.4 µM.

In the case of `Cc1cccc(-c2nc(N)nc3c2C2CCC3(C)C2(C)C)c1` (centres unmarked) [Compound 3k, 8,9,9-Trimethyl-4-(m-tolyl)-5,6,7,8-tetrahydro-5,8-methanoquinazolin-2-amine], the IC50 in the assay on GES-1 cells was over 50 µM; with RPMI-8226 cells it was over 50 µM; in the assay on A549 cells, 18 ± 0.18 µM; in the assay with MDA-MB-231 cells, 20 ± 0.09 µM.

`Cc1ccc(-c2nc(N)nc3c2C2CCC3(C)C2(C)C)cc1` (centres unmarked) [Compound 3l, 8,9,9-Trimethyl-4-(p-tolyl)-5,6,7,8-tetrahydro-5,8-methanoquinazolin-2-amine]: the concentration for half-maximal inhibition (IC50) is over 50 µM with GES-1 cells, 13.86 ± 0.09 µM in the assay with RPMI-8226 cells, 15.32 ± 0.09 µM with A549 cells and 15.68 ± 0.14 µM with MDA-MB-231 cells.

In general, IC50 refers to the concentration that gives 50% inhibition.
